Published values collected from several papers.
Compare with care: the assays were run in different laboratories.
Observed: metabolic stability

| Structure (SMILES) | host | matrix | concentration | time | pH | half-life [min] |
| --- | --- | --- | --- | --- | --- | --- |
| C=C1NC(=O)[C@H](C)N(O)C(=O)[C@H]([C@@H](O)C(N)=O)N(C)C(=O)[C@H](C)OC(=O)[C@@H]2C[C@H](C)CN2C1=O | human | liver microsomes | – | – | – | > 120 |
| O=C(c1cc(-n2sc3ncccc3c2=O)ccc1Cl)N1CCOCC1 | human | liver microsomes | – | – | – | > 120 |
| NCCc1c[nH]c2ccc(O)cc12 | human | hepatocytes | 5 µM | – | – | 33 |
| Cc1cc(C)nc(Nc2ncc(C(=O)NCCc3c(C)[nH]c4ccccc34)cn2)c1 | human | liver microsomes | 1 µM | – | – | 28 |
| CCCCCn1cc(C(=O)Nc2cccc3ccccc23)c2ccccc21 | male human | liver microsomes | 1 µM | – | pH 7.4 | 2.3 |
| Cc1nc2c(=O)n(C)c(=O)nc-2n(C)n1 | human | liver microsomes | – | – | – | > 186 |
| CN1CCCCC1Cn1cc(C(=O)c2cc([N+](=O)[O-])ccc2I)c2ccccc21 (racemic) | human | liver microsomes | – | – | – | 5.9 |
| CCCCCn1nc(C(=O)Nc2cccc3ccccc23)c2ccccc21 | male human | liver microsomes | 1 µM | – | pH 7.4 | 1.7 |
| O=c1c2ccccc2sn1Cc1ccc(Cl)cc1 | human | liver microsomes | – | – | – | 300 |
| N=c1c2c(-c3ccccc3)c(-c3ccccc3)n(Cc3ccccc3)c2ncn1[C@H]1CC[C@H](O)CC1 | human | liver S9 | 1 µM | – | – | > 120 |
| C#Cc1ccc2c(c1)C(c1ccccn1)=NCc1c(-c3cnco3)ncn1-2 | human | liver microsomes | – | – | – | 1500 |
| CCCCCCCCCCCCCCCCCCCCOP(=O)(O)CO[C@H](C)Cn1cnc2c(N)ncnc21.N | human | liver microsomes | 3 µM | 30 min | pH 7.4 | 49 |
| CN(C)CCc1c[nH]c2ccccc12 | human | hepatocytes | 0.6 µM | – | – | 98.9 |
| Cc1cnc(Nc2ccc(C(=O)NC3CCN(C(=O)COCCOCCOCC(=O)N4CCC(NC(=O)c5ccc(Nc6ncc(C)c(Nc7ccc(Cl)c(NS(=O)(=O)C(C)(C)C)c7)n6)cc5F)CC4)CC3)c(F)c2)nc1Nc1ccc(Cl)c(NS(=O)(=O)C(C)(C)C)c1 | human | liver microsomes | – | – | – | 3.6 |
| C[C@]12CC[C@H]3[C@@H](CCC4=CC(=O)CC[C@@]43C)[C@@H]1CC[C@@H]2O | human | liver microsomes | 1 µM | – | – | 14.9 |
| CC(C)NCC(O)COc1cccc2ccccc12 (stereo not shown) | human | liver microsomes | 2 µM | – | – | > 40 |
